# Source: PubChem
# Furin inhibitor = blocks human furin protease activity; AID 463115; hit rate 0.061% among 220,000; P09958; inhibition, % at 20 µM or 30 µM; purified furin, fluorogenic substrate cleavage; in the data active = inhibition above about 25%
# FXIa inh = factor XIa (human) inhibition | purified FXIa, Boc-Glu-Ala-Arg-AMC fluorogenic substrate | inhibition, % at 5 µM | hit rate 0.14% among 220,000 | P03951;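 active = inhibition of at least 40%; inactive = inhibition below 40%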;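 note: fluorescence of freed AMC excited at 355 nm; 0% = enzyme without compound and 100% = no enzyme blank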
# KLK5 inh = blocks human kallikrein 5 protease activity | Q9Y337 | recombinant hK5, fluorogenic AMC substrate cleavage | inhibition, % at 5 µM | hit rate 0.59% among 210,000;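 active = inhibition of 40% or more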;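 note: 0% = enzyme controls without compound and 100% = no-enzyme blanks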
# PERK inh = inhibitors of human PERK kinase | CHO PERK-DD fusion, SEAP luminescence translation reporter | Q9NZJ5 | inhibition, % at 5.6 µM | hit rate 0.17% among 220,000 | AID 1416;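 active = inhibition above the mean inhibition of all tested compounds plus 3 SD, set separately per screening campaign, cut at about 2.9% in these data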;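 note: PERK kinase domain activated by AP20187 dimerizer at 100 nM; 0% = DMSO with dimerizer and 100% = rapamycin at 8.4 µM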
# Thrombin inh = blocks human thrombin protease activity; inhibition, % at 5 µM; hit rate 0.26% among 220,000; alpha-thrombin, Boc-VPR-AMC fluorogenic substrate cleavage; P00734; AID 1046;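 active = inhibition at or above 40%; inactive = inhibition below 40%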;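 note: 0% = enzyme with no compound and 100% = wells without enzyme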
#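 signal = AMC fluorescence, 355/460 nm | material = human alpha-thrombin enzyme | control set = enzyme without compound as high, wells lacking enzyme as low | times = reaction at room temperature | read-out basis = percent inhibition scaled between no-compound controls and no-enzyme blanks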
# FXIIa inh = factor XIIa (human) inhibition. P00748. purified FXIIa, Boc-QGR-AMC fluorogenic substrate, 2 h. inhibition, % at 5 µM. hit rate 0.3% among 220,000; in the data active = inhibition above about 40%;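 note: 0% = enzyme with no compound and 100% = blank without enzyme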
# Target sequence (P00748 20-372 limits assumed): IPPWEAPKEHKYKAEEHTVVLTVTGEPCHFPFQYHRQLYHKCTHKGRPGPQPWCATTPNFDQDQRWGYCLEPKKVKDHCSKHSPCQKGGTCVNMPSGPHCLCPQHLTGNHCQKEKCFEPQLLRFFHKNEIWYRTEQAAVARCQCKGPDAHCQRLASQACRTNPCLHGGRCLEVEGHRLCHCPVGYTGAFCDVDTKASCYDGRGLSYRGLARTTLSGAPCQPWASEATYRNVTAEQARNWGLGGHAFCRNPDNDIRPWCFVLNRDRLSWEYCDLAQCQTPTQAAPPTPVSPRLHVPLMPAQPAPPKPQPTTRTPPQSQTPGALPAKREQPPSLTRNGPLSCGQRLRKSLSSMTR
# Target sequence (P00748 373-615 limits assumed): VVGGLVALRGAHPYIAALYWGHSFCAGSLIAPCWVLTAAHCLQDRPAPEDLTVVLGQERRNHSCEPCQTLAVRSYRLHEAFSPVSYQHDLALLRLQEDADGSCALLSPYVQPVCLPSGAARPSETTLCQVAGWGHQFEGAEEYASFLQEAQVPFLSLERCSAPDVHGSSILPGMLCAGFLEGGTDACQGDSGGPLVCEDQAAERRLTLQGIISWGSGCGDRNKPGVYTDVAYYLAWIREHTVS
# Starred values were filed as active, the others as inactive; . = no result given. Rows were chosen to be rich in hits. Some 1.2% of all compounds tested hit in one or more screens of this group.
SMILES,Furin inhibitor,FXIa inh,KLK5 inh,PERK inh,Thrombin inh,FXIIa inh
COc1cccc2c1C(CO)N1C(C#N)C3CC(C(=O)O)C(C1C2)N3C (stereo not given),-30,2,3,3.7*,0,6
CC(C)c1csc(CN2CCCC(CCC(=O)NCc3ccccc3F)C2)n1 (stereo not given),-13,50*,27,-1,5,28
Oc1ccc(C2Nc3cccc4cccc(c34)N2)c(O)c1,-23,11,57*,1,67*,14
Cc1cc(NC(=O)COC(=O)C2CCN(S(=O)(=O)c3ccc(Cl)cc3)CC2)no1,-25,4,-13,1,2,16
COC(=O)C1=NNC(C(=O)c2ccco2)C1c1ccc(OC)cc1 (stereo not given),-26,-4,-3,0,-8,2
Cn1nc(N)nc1N1CCN(c2ccc(F)cc2)CC1,-8,1,2,1,5,8
FC(F)(F)c1cccc(Oc2ccc3c(C(F)(F)F)cc(C(F)(F)F)nc3n2)c1,-13,-3,2,3.7*,-3,10
Cc1c(-n2cc(C(=O)c3ccccc3O)cc(C#N)c2=O)c(=O)n(-c2ccccc2)n1C,-5,18,65*,-1,16,26
CC1CCCN(S(=O)(=O)c2ccc(S(=O)(=O)NC(C)c3cccs3)cc2)C1 (stereo not given),-1,4,3,0,-1,13
CC(=O)OCC1(C)CN(c2ccccc2)N(C(=O)c2ccc(C(C)(C)C)cc2)C1=O (stereo not given),-13,-5,-1,0,43*,1
Cc1cc(C)n(CCNc2nc3nonc3nc2N2CCCCC2)n1,-8,-3,7,0,-5,1
COc1ccc(NC(=O)Nc2ncn(Cc3cccc(C(F)(F)F)c3)n2)cc1OC,29*,-2,-8,0,-2,19
O=C(c1ccc(Cl)cc1)C1CCN(C(=O)NC2CCCCC2)CC1,-10,-5,-14,0,-7,8
Cc1onc(-c2ccccc2)c1NC(=O)Nc1ccc(OC(F)F)cc1,-2,4,-5,0,-6,10
CC1(C)CC(=O)c2cnc(NC(=O)CCc3ccccc3)nc2C1,-16,12,86*,-1,14,26
COC(=O)c1ccc(N2CCS(=O)(=O)CC2)cc1,-12,-3,-8,0,-10,5
Cc1ccccc1NC(=O)NCCCN1CCN(C2CCCCC2)CC1,-12,-14,6,-1,-2,-19
Nc1nnn(CC(=O)N/N=C/C=C/c2ccccc2)n1,-13,2,-4,2,0,12
Cc1cc(C)c2c3c(sc2n1)C(c1cccc(F)c1)C(C#N)=C(N)O3 (stereo not given),-13,4,14,-1,60*,10
O=C(O)c1ccc(NCc2nc3ccccc3n2Cc2ccccc2)cc1,-8,24,27,0,18,101*
COC(=O)c1ccccc1NC(=O)Oc1ccc(C(C)C)cc1,-4,9,52*,1,21,13
CC(=O)C1=C(Nc2ccccc2)CC(C)(O)C(C(C)=O)C1c1ccccc1 (stereo not given),-21,4,6,2,3,11
Cc1ccc(NC(=O)CSc2nnc([C@H](C)NC(=O)OC(C)(C)C)o2)c(C)c1,2,21,24,-1,6,107*
O=C1CN(C(=S)NC(=O)c2ccc(-c3ccccc3)cc2)CCN1,-12,16,-20,0,1,4
N#Cc1c2c(c(NCc3ccco3)n3c1nc1ccccc13)CCC2,-10,16,-31,0,-4,23
SMILES,Furin inhibitor,FXIa inh,KLK5 inh,PERK inh,Thrombin inh,FXIIa inh
CC1=NNC(=O)c2ccccc2O1,-27,0,0,1,-1,10
O=C(Nc1ccc2c(c1)S(=O)(=O)N=C1CCCCCN12)c1ccccc1Cl,-23,-2,4,0,-2,6
COc1cc(C(=O)O/N=C2/C=C(C)C(=O)C=C2C)cc(OC)c1OC,-25,0,-6,1,-2,60*
COc1ccccc1NS(=O)(=O)c1cc(NC(=O)C(C)C)ccc1N1CCCCC1,-17,-3,-4,1,-6,3
COC(=O)c1c(C)nn(-c2ccccc2)c1N,0,5,-5,1,-4,5
COc1ccc2[nH]c3c(NCCCN4CCCC4=O)ncnc3c2c1,-11,1,54*,0,0,-5
CCc1nc2cc3sc(CC)nc3cc2s1,-22,-2,.,2,-1,6
N/C(=N\OC(=O)c1cccc(Cl)c1)c1cccnc1,-13,-2,-1,-1,47*,13
